In ChEMBL document CHEMBL3108779, “Pyrronazols, metabolites from the myxobacteria Nannocystis pusilla and N. exedens, are unusual chlorinated pyrone-oxazole-pyrroles” (J Nat Prod, 2014):
In brackets after ≈: the same amount, converted by molar mass. Activity calls are given as the source filed them. The calls are words filed in the database; no cut-off is given here.

Experiments:
[1] = tested on: Mycolicibacterium diernhoferi; assay: Antibacterial activity against Mycobacterium diernhoferi DSM 43542 assessed as growth inhibition after 24 to 48 hrs; type: functional
[2] = Antifungal activity against Trichosporon oleaginosus DSM 11815 assessed as growth inhibition after 24 to 48 hrs; type: functional; details: Cutaneotrichosporon oleaginosum
Summary of the method: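 Yeast pre-grown at 30 °C and 160 rpm for 24−48 h, then adjusted to OD548 0.1. Tested by 1:1 serial dilution in 96-well plates in MYC medium (1.0% glucose, 1.0% phytone peptone, 50 mM HEPES, pH 7.0). MIC was the lowest concentration preventing visible growth.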

[3] = tested on: Chromobacterium violaceum; assay: Antibacterial activity against Chromobacterium violaceum DSM 30191 assessed as growth inhibition after 24 to 48 hrs; type: functional
Mycobacterium sp. = assay: Antibacterial activity against Mycobacterium sp. DSM 43270 assessed as growth inhibition after 24 to 48 hrs; type: functional
Nocardia sp. = assay: Antibacterial activity against Nocardia sp. DSM 43069 assessed as growth inhibition after 24 to 48 hrs; type: functional
Aspergillus fumigatus = assay: Antifungal activity against Aspergillus fumigatus DSM 15966 assessed as growth inhibition after 24 to 48 hrs; type: functional
Summary of the method: (§1)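 Fungi pre-grown at 30 °C and 160 rpm for 24−48 h. Tested by 1:1 serial dilution in 96-well microtiter plates in MYC medium (1.0% glucose, 1.0% phytone peptone, 50 mM HEPES, pH 7.0). MIC was the lowest concentration preventing visible growth.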

[4] = Cytotoxicity against human KB3-1 cells after 5 days by MTT assay; type: functional; details: KB 3-1, 120 h, read-out: LD50 (the source's name)
Summary of the method: (§2)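 A549, KB-3-1 and mouse fibroblast L929 cells cultured in DMEM plus 10% FBS at 37 °C, 10% CO2. IC50 determined by MTT assay in 96-well microplates; methanol served as negative control.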

L929 = assay: Cytotoxicity against mouse L929 cells after 5 days by MTT assay; type: functional; details: L929, 120 h, read-out: LD50 (the source's name); summary of the method: as §2
Mucor hiemalis = assay: Antifungal activity against Mucor hiemalis DSM 2656 assessed as growth inhibition after 24 to 48 hrs; type: functional; summary of the method: as §1
[5] = Cytotoxicity against HUVEC after 5 days by MTT assay; type: cell-based; details: human, HUVEC cells
Summary of the method: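 Nontransformed HUVEC kept in EBM-2 with 10% FBS at 37 °C under 10% CO2. MTT read-out in 96-well plates gives the IC50, with methanol as negative control.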

Paenibacillus polymyxa = assay: Antibacterial activity against Paenibacillus polymyxa DSM 36 assessed as growth inhibition after 24 to 48 hrs; type: functional
Wickerhamomyces anomalus = assay: Antifungal activity against Wickerhamomyces anomalus DSM 6766 assessed as growth inhibition after 24 to 48 hrs; type: functional
Summary of the method: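 Yeast grown at 30 °C, 160 rpm for 24−48 h and adjusted to OD548 0.1, then tested by 1:1 serial dilution in MYC medium (1.0% glucose, 1.0% phytone peptone, 50 mM HEPES, pH 7.0) in 96-well plates. MIC taken as the lowest concentration preventing visible growth.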

SK-OV-3 = assay: Cytotoxicity against human SKOV3 cells after 5 days by MTT assay; type: functional; details: SK-OV-3, 120 h, read-out: LD50 (the source's name)
Summary of the method: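 Human ovarian carcinoma SKOV3 cells maintained in McCoy's medium with 10% FBS, 37 °C, 10% CO2. IC50 obtained from MTT assay in 96-well plates, with methanol as negative control.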

Aspergillus flavus = assay: Antifungal activity against Aspergillus flavus DSM 1959 assessed as growth inhibition after 24 to 48 hrs; type: functional
Summary of the method: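 Fungus grown at 30 °C, 160 rpm for 24−48 h, then tested by 1:1 serial dilution in MYC medium (1.0% glucose, 1.0% phytone peptone, 50 mM HEPES, pH 7.0) in 96-well plates. MIC read as the lowest concentration preventing visible growth.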

A549 = assay: Cytotoxicity against human A549 cells after 5 days by MTT assay; type: functional; details: A549, 120 h, read-out: LD50 (the source's name); summary of the method: as §2

| Compound | MIC [1] | MIC [2] | MIC [3] | MIC (Mycobacterium sp.) | MIC (Nocardia sp.) | MIC (Aspergillus fumigatus) | CC50 [4] [µM] | CC50 (L929) [µM] | MIC (Mucor hiemalis) | IC50 at 120 h [5] [µM] | MIC (Paenibacillus polymyxa) | MIC (Wickerhamomyces anomalus) | CC50 (SK-OV-3) [µM] | MIC (Aspergillus flavus) | CC50 (A549) [µM] | MIC (Wickerhamomyces anomalus; Hansenula anomala) [µg/mL] |
| --- | --- | --- | --- | --- | --- | --- | --- | --- | --- | --- | --- | --- | --- | --- | --- | --- |
| CN[C@@H]1[C@H](O[C@H]2[C@H](O[C@H]3[C@H](O)[C@@H](O)[C@H](N=C(N)N)[C@@H](O)[C@@H]3N=C(N)N)O[C@@H](C)[C@]2(O)C=O)O[C@@H](CO)[C@H](O)[C@H]1O.CN[C@@H]1[C@H](O[C@H]2[C@H](O[C@H]3[C@H](O)[C@@H](O)[C@H](N=C(N)N)[C@@H](O)[C@@H]3N=C(N)N)O[C@@H](C)[C@]2(O)C=O)O[C@@H](CO)[C@H](O)[C@H]1O.O=S(=O)(O)O.O=S(=O)(O)O.O=S(=O)(O)O [STREPTOMYCIN SULFATE] | < 0.52 µg/mL | 0.1 µg/mL | 2.1 µg/mL | 2.1 µg/mL | < 0.52 µg/mL |  |  |  |  |  |  |  |  |  |  |  |
| COC1=CC(=O)O[C@H](c2coc(/C(=C/c3ccc(Cl)[nH]3)CO)n2)[C@@H]1C | inactive | inactive | inactive | inactive | inactive | inactive | > 27.4 | > 27.4 | 33.3 µg/mL (≈ 91.3 µM) | > 27.4 | inactive | inactive | > 27.4 | inactive | > 27.1 |  |
| Oc1cccc2nc3c(O)cccc3nc12 | 33.3 µg/mL (≈ 157 µM) | inactive | 66.7 µg/mL (≈ 314 µM) | 66.7 µg/mL (≈ 314 µM) | 33.3 µg/mL (≈ 157 µM) | inactive | 5.81 | 11.3 | 33.3 µg/mL (≈ 157 µM) | 3.81 | 66.7 µg/mL (≈ 314 µM) |  | 2.59 | inactive | 5.65 | 33.3 (≈ 157 µM) |
| C[C@@H]1[C@H](O)[C@@H](C)/C=C/C=C/C=C/C=C/C=C/C=C/C=C/[C@H](O[C@@H]2O[C@H](C)[C@@H](O)[C@H](N)[C@@H]2O)C[C@@H]2O[C@](O)(C[C@@H](O)C[C@@H](O)[C@H](O)CC[C@@H](O)C[C@@H](O)CC(=O)O[C@H]1C)C[C@H](O)[C@H]2C(=O)O [AMPHOTERICIN B] |  |  |  |  |  | < 0.52 µg/mL |  |  |  |  |  |  |  | 1 µg/mL (≈ 1.08 µM) |  |  |
| C[C@@H]1[C@H](O)[C@@H](C)/C=C/C=C/CC/C=C/C=C/C=C/C=C/[C@H](O[C@@H]2O[C@H](C)[C@@H](O)[C@H](N)[C@@H]2O)C[C@@H]2O[C@](O)(C[C@@H](O)[C@H](O)CC[C@@H](O)C[C@@H](O)C[C@@H](O)CC(=O)O[C@H]1C)C[C@H](O)[C@H]2C(=O)O.O |  |  |  |  |  |  |  |  | 2.1 µg/mL |  |  |  |  |  |  | 0.52 |
| OC[C@H]1O[C@H](Oc2cccc3nc4c(O)cccc4nc23)[C@@H](O)[C@@H]1O | 66.6 µg/mL (≈ 193 µM) | inactive | inactive |  | inactive | 33.3 µg/mL (≈ 96.7 µM) |  |  | inactive |  | inactive | inactive |  | inactive |  |  |
| CN(C)[C@@H]1C(O)=C(C(N)=O)C(=O)[C@@]2(O)C(O)=C3C(=O)c4c(O)cccc4[C@@](C)(O)[C@H]3[C@H](O)[C@@H]12.Cl [OXYTETRACYCLINE HYDROCHLORIDE] |  |  |  |  |  |  |  |  |  |  | 6.7 µg/mL |  |  |  |  |  |
